In ChEMBL document CHEMBL1143773, “Synthesis and studies on antidepressant and anticonvulsant activities of some 3-(2-furyl)-pyrazoline derivatives” (Eur J Med Chem, 2007):
Calls of active or inactive are those of the source. The rule behind the calls is not given here.

Tests used:
[1] = system: Mus musculus; assay: Neurotoxicity in Albino mouse at 30 mg/kg, ip after 30 mins by RotaRod test; assay type: toxicity, organism-based; set-up: dose 30 mg/kg, route intraperitoneal; details: in vivo, 0.5 h
Outline: (§1)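 Phase I protocol of the NINCDS antiepileptic drug development programme in albino mice, covering MES, subcutaneous pentylenetetrazole (metrazol) and rotarod neurotoxicity. Doses were 30, 100 and 300 mg/kg, read at 1/2 h and 4 h. One animal per dose and time point, scored as 0/1 (no activity) or 1/1 (noticeable activity).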

[2] = system: Mus musculus; assay: Neurotoxicity in Albino mouse at 300 mg/kg, ip after 30 mins by RotaRod test; assay type: toxicity, organism-based; set-up: dose 300 mg/kg, route intraperitoneal; details: in vivo, 0.5 h; outline: as §1
[3] = system: Mus musculus; assay: Neurotoxicity in Albino mouse at 100 mg/kg, ip after 30 mins by RotaRod test; assay type: toxicity, organism-based; set-up: dose 100 mg/kg, route intraperitoneal; details: in vivo, 0.5 h; outline: as §1
[4] = system: Mus musculus; assay: Antidepressant activity in Albino mouse assessed as duration of immobility at 10 mg/kg, ip by forced-swimming test; assay type: functional; details: route intraperitoneal
Outline: (§2)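 Porsolt forced-swim test in albino mice. Drug given ip at 0.5 ml/20 g body weight, 1 h before testing. Controls received 1% aqueous Tween 80. Each mouse was placed singly in a water-filled Plexiglas cylinder for 6 min. Immobility (floating upright with only slight movements to stay afloat) was timed over the last 4 min.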

[5] = system: Mus musculus; assay: Anticonvulsant activity against metrazole-induced seizures in Albino mouse at 30 mg/kg, ip after 30 mins by scMet assay; assay type: functional, organism-based; set-up: dose 30 mg/kg; outline: as §1
[6] = system: Mus musculus; assay: Anticonvulsant activity in Albino mouse at 300 mg/kg, ip after 4 hrs by MES test; assay type: functional, organism-based; set-up: dose 300 mg/kg; outline: as §1
[7] = system: Mus musculus; assay: Anticonvulsant activity against metrazole-induced seizures in Albino mouse at 300 mg/kg, ip after 4 hrs by scMet assay; assay type: functional, organism-based; set-up: dose 300 mg/kg; outline: as §1
[8] = system: Mus musculus; assay: Anticonvulsant activity against metrazole-induced seizures in Albino mouse at 30 mg/kg, ip after 4 hrs by scMet; assay type: functional, organism-based; set-up: dose 30 mg/kg; outline: as §1
[9] = system: Mus musculus; assay: Neurotoxicity in Albino mouse at 100 mg/kg, ip after 4 hrs by RotaRod test; assay type: toxicity, organism-based; set-up: dose 100 mg/kg, route intraperitoneal; details: in vivo; outline: as §1
[10] = system: Mus musculus; assay: Anticonvulsant activity against metrazole-induced seizures in Albino mouse at 100 mg/kg, ip after 30 mins by scMet assay; assay type: functional, organism-based; set-up: dose 100 mg/kg; outline: as §1
[11] = system: Mus musculus; assay: Anticonvulsant activity against metrazole-induced seizures in Albino mouse at 100 mg/kg, ip after 4 hrs by scMet assay; assay type: functional, organism-based; set-up: dose 100 mg/kg; outline: as §1
[12] = system: Mus musculus; assay: Anticonvulsant activity in Albino mouse at 30 mg/kg, ip after 4 hrs by MES test; assay type: functional, organism-based; set-up: dose 30 mg/kg; outline: as §1
[13] = system: Mus musculus; assay: Neurotoxicity in Albino mouse at 300 mg/kg, ip after 4 hrs by RotaRod test; assay type: toxicity, organism-based; set-up: dose 300 mg/kg, route intraperitoneal; details: in vivo; outline: as §1
[14] = system: Mus musculus; assay: Anticonvulsant activity in Albino mouse at 100 mg/kg, ip after 4 hrs by MES test; assay type: functional, organism-based; set-up: dose 100 mg/kg; outline: as §1
[15] = system: Mus musculus; assay: Neurotoxicity in Albino mouse at 30 mg/kg, ip after 4 hrs by RotaRod test; assay type: toxicity, organism-based; set-up: dose 30 mg/kg, route intraperitoneal; details: in vivo; outline: as §1
[16] = system: Mus musculus; assay: Anticonvulsant activity in Albino mouse by MES test at 30mg/kg, ip after 30 mins; assay type: functional, organism-based; outline: as §1
[17] = system: Mus musculus; assay: Anticonvulsant activity against metrazole-induced seizures in Albino mouse at 300 mg/kg, ip after 30 mins by scMet assay; assay type: functional, organism-based; set-up: dose 300 mg/kg; outline: as §1
[18] = system: Mus musculus; assay: Anticonvulsant activity in Albino mouse by MES test at 300 mg/kg, ip after 30 mins; assay type: functional, organism-based; set-up: dose 300 mg/kg; outline: as §1
[19] = system: Mus musculus; assay: Antidepressant activity in Albino mouse assessed as duration of immobility at 10 mg/kg, ip by forced-swimming test relative to control; assay type: functional; details: route intraperitoneal; outline: as §2
[20] = system: Mus musculus; assay: Anticonvulsant activity in Albino mouse by MES test at 100 mg/kg, ip after 30 mins; assay type: functional, organism-based; set-up: dose 100 mg/kg; outline: as §1

| SMILES | Activity [1] | Activity [2] | Activity [3] | Activity [4] [s] | Activity [5] | Activity [6] | Activity [7] | Activity [8] | Activity [9] | Activity [10] | Activity [11] | Activity [12] | Activity [13] | Activity [14] | Activity [15] | Activity [16] | Activity [17] | Activity [18] | Activity [19] [%] | Activity [20] |
| --- | --- | --- | --- | --- | --- | --- | --- | --- | --- | --- | --- | --- | --- | --- | --- | --- | --- | --- | --- | --- |
| CNC(=S)N1N=C(c2ccco2)CC1c1ccco1 (configuration not stated) | Not Active | Not Active | Not Active | 186 | inactive | Active | Active | inactive | Not Active | inactive | Active | Active | Not Active | Active | Not Active | inactive | inactive | inactive | -11.42 | inactive |
| NC(=S)N1N=C(c2ccco2)CC1c1ccccc1 (configuration not stated) | Not Active | Not Active | Not Active | 202 | inactive | inactive | inactive | inactive | Not Active | inactive | inactive | inactive | Not Active | inactive | Not Active | inactive | inactive | inactive | 3.81 | inactive |
| NC(=S)N1N=C(c2ccco2)CC1c1ccco1 (configuration not stated) | Not Active | Not Active | Not Active | 182 | Active | Active | inactive | inactive | Not Active | Active | inactive | inactive | Not Active | inactive | Not Active | inactive | Active | inactive | -13.33 | inactive |
| S=C(Nc1ccccc1)N1N=C(c2ccco2)CC1c1ccco1 (configuration not stated) | Not Active | Not Active | Not Active | 181 | inactive | inactive | inactive | inactive | Not Active | Active | inactive | inactive | Not Active | inactive | Not Active | inactive | Active | inactive | -13.81 | inactive |
| C=CCNC(=S)N1N=C(c2ccco2)CC1c1ccco1 (configuration not stated) | Not Active | Not Active | Not Active | 144 | inactive | Active | Active | inactive | Not Active | inactive | Active | inactive | Not Active | Active | Not Active | inactive | inactive | inactive | -31.42 | inactive |
| c1ccc(N2N=C(c3ccco3)CC2c2ccco2)cc1 (configuration not stated) | Not Active | Not Active | Not Active | 169 | inactive | inactive | inactive | inactive | Not Active | inactive | inactive | inactive | Not Active | inactive | Not Active | inactive | inactive | Active | -19.52 | Active |
| CNC(=S)N1N=C(c2ccco2)CC1c1ccccc1 (configuration not stated) | Not Active | Not Active | Not Active | 201 | inactive | inactive | inactive | inactive | Not Active | inactive | inactive | inactive | Not Active | inactive | Not Active | inactive | inactive | inactive | -4.28 | inactive |
| S=C(Nc1ccccc1)N1N=C(c2ccco2)CC1c1ccccc1 (configuration not stated) | Not Active | Not Active | Not Active | 184 | inactive | Active | inactive | inactive | Not Active | inactive | inactive | inactive | Not Active | inactive | Not Active | inactive | inactive | inactive | -12.38 | inactive |
| N[C@H]1C[C@@H]1c1ccccc1.O=S(=O)(O)O | – | – | – | 57 | – | – | – | – | – | – | – | – | – | – | – | – | – | – | -72.85 | – |
| C=CCNC(=S)N1N=C(c2ccco2)CC1c1ccccc1 (configuration not stated) | Not Active | Not Active | Not Active | 190 | inactive | inactive | inactive | inactive | Not Active | inactive | inactive | inactive | Not Active | inactive | Not Active | inactive | inactive | Active | -9.52 | Active |
| CCNC(=S)N1N=C(c2ccco2)CC1c1ccco1 (configuration not stated) | Not Active | Not Active | Not Active | 211 | Active | inactive | Active | inactive | Not Active | Active | inactive | inactive | Not Active | inactive | Not Active | inactive | Active | inactive | 0.48 | inactive |
